How the values were obtained:
Type in all cases: functional
Streptococcus pneumoniae [1] = assay: Antimicrobial activity against penicillin-susceptible Streptococcus pneumoniae by agar dilution method
Streptococcus pneumoniae [2] = assay: Antimicrobial activity against penicillin-intermediate Streptococcus pneumoniae by agar dilution method
Streptococcus pneumoniae [3] = assay: Antimicrobial activity against penicillin-resistant Streptococcus pneumoniae by agar dilution method
How it was run: (§1)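 Agar dilution MIC on Mueller-Hinton agar with 5% sheep blood, inocula 10^4 CFU/spot; amoxicillin-clavulanate combined 1:2; S. pneumoniae ATCC 49619 quality control each run.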

Streptococcus pneumoniae [4] = assay: Antimicrobial activity against Streptococcus pneumoniae 19A by agar dilution method; how it was run: as §1
Streptococcus pneumoniae [5] = assay: Antimicrobial activity against Streptococcus pneumoniae 1 by time-kill analysis
How it was run: (§2)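 Time-kill in cation-adjusted Mueller-Hinton broth with 5% lysed horse blood; inocula 5 × 105 to 5 × 10^6 CFU/ml; drugs at MIC, 2× and 4× MIC; 35°C shaking water bath; viable counts at 0, 3, 6, 12 and 24 h. Bactericidal if ≥3 log10 CFU/ml (99.9%) reduction from original inoculum; 90% and 99% killing also scored.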

Streptococcus pneumoniae [6] = assay: Antimicrobial activity against Streptococcus pneumoniae 2 by time-kill analysis
How it was run: (§3)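 Time-kill in cation-adjusted Mueller-Hinton broth with 5% lysed horse blood; inocula 5 × 105 to 5 × 10^6 CFU/ml; drugs at MIC, 2× and 4× MIC; 35°C shaking water bath; viable counts at 0, 3, 6, 12, 24 h. Bactericidal = ≥3 log10 CFU/ml (99.9%) drop from original inoculum; 90%/99%/99.9% killing scored per strain.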

Streptococcus pneumoniae [7] = assay: Antimicrobial activity against Streptococcus pneumoniae 3 by time-kill analysis; how it was run: as §3
Streptococcus pneumoniae [8] = assay: Antimicrobial activity against Streptococcus pneumoniae 4 by time-kill analysis; how it was run: as §3
Streptococcus pneumoniae [9] = assay: Antimicrobial activity against Streptococcus pneumoniae 5 by time-kill analysis; how it was run: as §2
Streptococcus pneumoniae [10] = assay: Antimicrobial activity against Streptococcus pneumoniae 6 by time-kill analysis; how it was run: as §3
Streptococcus pneumoniae [11] = assay: Antimicrobial activity against Streptococcus pneumoniae 7 by time-kill analysis; how it was run: as §3
Streptococcus pneumoniae [12] = assay: Antimicrobial activity against Streptococcus pneumoniae 8 by time-kill analysis; how it was run: as §3
Streptococcus pneumoniae [13] = assay: Antimicrobial activity against Streptococcus pneumoniae 9 by time-kill analysis; how it was run: as §2
Streptococcus pneumoniae [14] = assay: Antimicrobial activity against Streptococcus pneumoniae 10 by time-kill analysis; how it was run: as §3
Streptococcus pneumoniae [15] = assay: Antimicrobial activity against Streptococcus pneumoniae 11 by time-kill analysis; how it was run: as §3
Streptococcus pneumoniae [16] = assay: Antimicrobial activity against Streptococcus pneumoniae 12 by time-kill analysis; how it was run: as §3
Streptococcus pneumoniae [17] = assay: Antimicrobial activity against Streptococcus pneumoniae isolate 24 by agar dilution method
Streptococcus pneumoniae [18] = assay: Antimicrobial activity against Streptococcus pneumoniae isolate 33 by agar dilution method; how it was run: as §1
Streptococcus pneumoniae [19] = assay: Antimicrobial activity against Streptococcus pneumoniae isolate 37 by agar dilution method; how it was run: as §1
Streptococcus pneumoniae [20] = assay: Antimicrobial activity against Streptococcus pneumoniae isolate 1055 by agar dilution method
Streptococcus pneumoniae [21] = assay: Antimicrobial activity against Streptococcus pneumoniae isolate 1146 by agar dilution method; how it was run: as §1
Streptococcus pneumoniae [22] = assay: Antimicrobial activity against Streptococcus pneumoniae isolate 1147 by agar dilution method; how it was run: as §1
Streptococcus pneumoniae [23] = assay: Antimicrobial activity against Streptococcus pneumoniae isolate 1384 by agar dilution method; how it was run: as §1
Streptococcus pneumoniae [24] = assay: Antimicrobial activity against Streptococcus pneumoniae isolate 1394 by agar dilution method
Streptococcus pneumoniae [25] = assay: Antimicrobial activity against Streptococcus pneumoniae isolate 1397 by agar dilution method; how it was run: as §1
Streptococcus pneumoniae [26] = assay: Antimicrobial activity against Streptococcus pneumoniae isolate 1424 by agar dilution method; how it was run: as §1
Streptococcus pneumoniae [27] = assay: Antimicrobial activity against Streptococcus pneumoniae isolate 1564 by agar dilution method
Streptococcus pneumoniae [28] = assay: Antimicrobial activity against Streptococcus pneumoniae isolate 2617 by agar dilution method; how it was run: as §1
Streptococcus pneumoniae [29] = assay: Antimicrobial activity against Streptococcus pneumoniae isolate 2686 by agar dilution method; how it was run: as §1
Streptococcus pneumoniae [30] = assay: Antimicrobial activity against Streptococcus pneumoniae isolate 2688 by agar dilution method; how it was run: as §1
Streptococcus pneumoniae [31] = assay: Antimicrobial activity against Streptococcus pneumoniae isolate 2874 by agar dilution method; how it was run: as §1
Streptococcus pneumoniae [32] = assay: Antimicrobial activity against Streptococcus pneumoniae isolate 2880 by agar dilution method; how it was run: as §1
Streptococcus pneumoniae [33] = assay: Antimicrobial activity against Streptococcus pneumoniae isolate 3260 by agar dilution method
Streptococcus pneumoniae [34] = assay: Antimicrobial activity against Streptococcus pneumoniae isolate 3263 by agar dilution method
Streptococcus pneumoniae [35] = assay: Antimicrobial activity against Streptococcus pneumoniae isolate 3275 by agar dilution method; how it was run: as §1
Streptococcus pneumoniae [36] = assay: Antimicrobial activity against Streptococcus pneumoniae isolate 3282 by agar dilution method
Streptococcus pneumoniae [37] = assay: Antimicrobial activity against Streptococcus pneumoniae isolate 3346 by agar dilution method
Streptococcus pneumoniae [38] = assay: Antimicrobial activity against Streptococcus pneumoniae isolate 3374 by agar dilution method; how it was run: as §1
Streptococcus pneumoniae [39] = assay: Antimicrobial activity against Streptococcus pneumoniae isolate 3412 by agar dilution method; how it was run: as §1
Streptococcus pneumoniae [40] = assay: Antimicrobial activity against Streptococcus pneumoniae isolate 3455 by agar dilution method
Streptococcus pneumoniae [41] = assay: Antimicrobial activity against Streptococcus pneumoniae isolate 3458 by agar dilution method
Streptococcus pneumoniae [42] = assay: Antimicrobial activity against Streptococcus pneumoniae isolate 3481 by agar dilution method; how it was run: as §1
Streptococcus pneumoniae [43] = assay: Antimicrobial activity against Streptococcus pneumoniae isolate 3587 by agar dilution method
Streptococcus pneumoniae [44] = assay: Antimicrobial activity against Streptococcus pneumoniae isolate 3681 by agar dilution method; how it was run: as §1
Streptococcus pneumoniae [45] = assay: Antimicrobial activity against Streptococcus pneumoniae isolate 3791 by agar dilution method; how it was run: as §1
Streptococcus pneumoniae [46] = assay: Antimicrobial activity against Streptococcus pneumoniae isolate 4747 by agar dilution method; how it was run: as §1
Streptococcus pneumoniae [47] = assay: Antimicrobial activity against Streptococcus pneumoniae isolate 4755 by agar dilution method; how it was run: as §1

CO/N=C(\C(=O)N[C@@H]1C(=O)N2C(C(=O)O)=C(CSc3nc(=O)c(O)nn3C)CS[C@H]12)c1csc(N)n1 [CEFTRIAXONE]
> 8 mg/L: MIC (Streptococcus pneumoniae [27])
0.06 mg/L: MIC90 (Streptococcus pneumoniae [1])
2 mg/L: MIC90 (Streptococcus pneumoniae [3]) | MIC50 (Streptococcus pneumoniae [4]) | MIC90 (Streptococcus pneumoniae [4]) | MIC (Streptococcus pneumoniae [11]) | MIC (Streptococcus pneumoniae [12]) | MIC (Streptococcus pneumoniae [17]) | MIC (Streptococcus pneumoniae [19]) | MIC (Streptococcus pneumoniae [21]) | MIC (Streptococcus pneumoniae [22]) | MIC (Streptococcus pneumoniae [23]) | MIC (Streptococcus pneumoniae [29]) | MIC (Streptococcus pneumoniae [31]) | MIC (Streptococcus pneumoniae [39]) | MIC (Streptococcus pneumoniae [42]) | MIC (Streptococcus pneumoniae [46]) | MIC (Streptococcus pneumoniae [47])
0.25 mg/L: MIC (Streptococcus pneumoniae [7]) | MIC (Streptococcus pneumoniae [35])
0.016 mg/L: MIC (Streptococcus pneumoniae [6])
0.03 mg/L: MIC50 (Streptococcus pneumoniae [1]) | MIC (Streptococcus pneumoniae [5])
0.125 mg/L: MIC50 (Streptococcus pneumoniae [2])
1 mg/L: MIC90 (Streptococcus pneumoniae [2]) | MIC50 (Streptococcus pneumoniae [3]) | MIC (Streptococcus pneumoniae [16]) | MIC (Streptococcus pneumoniae [18]) | MIC (Streptococcus pneumoniae [20]) | MIC (Streptococcus pneumoniae [28]) | MIC (Streptococcus pneumoniae [34]) | MIC (Streptococcus pneumoniae [37]) | MIC (Streptococcus pneumoniae [38]) | MIC (Streptococcus pneumoniae [40]) | MIC (Streptococcus pneumoniae [41]) | MIC (Streptococcus pneumoniae [43]) | MIC (Streptococcus pneumoniae [44]) | MIC (Streptococcus pneumoniae [45])
4 mg/L: MIC (Streptococcus pneumoniae [8]) | MIC (Streptococcus pneumoniae [9]) | MIC (Streptococcus pneumoniae [15]) | MIC (Streptococcus pneumoniae [24]) | MIC (Streptococcus pneumoniae [25]) | MIC (Streptococcus pneumoniae [26]) | MIC (Streptococcus pneumoniae [30])
0.5 mg/L: MIC (Streptococcus pneumoniae [32]) | MIC (Streptococcus pneumoniae [33]) | MIC (Streptococcus pneumoniae [36])
0.12 mg/L: MIC (Streptococcus pneumoniae [10]) | MIC (Streptococcus pneumoniae [13]) | MIC (Streptococcus pneumoniae [14])

— ChEMBL document CHEMBL1649446, “Comparative antipneumococcal activities of sulopenem and other drugs” (2009)
